Article PMC9509476 (Cell systems, 2022)

Legend:
PPARG = assay: PPARG; format: cell-based; settings: bladder cancer cell line, absence or presence of Rosiglitazone
PAX8 = settings: ref PubChem; cited from earlier work
[1] = tested on: mesenchymal lineage periosteal cells; assay: qPCR of Hippo components in murine periosteal cells; format: cell-based, mouse; settings: 5μM
Method in brief: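 Periosteal cells from 4-day femoral fracture callus of 3 female 15-week CMV-Cre;R26R-rtTA;tetO-YAPS127A mice (C57Bl/6 background). Cultured in α-MEM with 15% FBS, 1% GlutaMAX and 1% P/S. Test compound given at 5 μM. 1 μM doxycycline for 48 h induced YAPS127A as positive control for YAP1 mRNA.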

[2] = tested on: HEK293, HepG2, A549 cells; settings: ref PubChem; cited from earlier work
U2OS = assay: proliferation in U2OS Cell Painting images; format: cell-based
p38 activity = assay: single-cell p38 activity reporter; format: cell-based; settings: RPE1 p38 reporter; for influence on p38 activity (two-sided t-test): 1 μM, 48 hours
Method in brief: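 RPE1 cells stably carrying a p38 kinase translocation reporter, grown in DMEM/F12 with 10% FBS at 37C, 5% CO2. Plated at 1000 cells/well, then given test compound at 1 or 10 μM for 48 h, 4 wells per concentration. Single-cell activity taken as median cytoplasmic-ring (5-pixel) over nuclear reporter intensity, normalised to same-plate/column DMSO. Significance by t-test or KS test with Benjamini-Hochberg adjustment.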

KP230 cells [3] = settings: 10 μM
human CSNK1A1 = human CSNK1A1 (Homo sapiens, UniProt P48729); assay: CSNK1A1 enzymatic mobility shift assay; format: biochemical
native kinases = assay: full KINOMEscan panel; format: binding
KP230 cells [4] = assay: proliferation assay; format: cell-based, mouse; settings: 10 μM every 24 hours for 3 days
YAP1 [5] = assay: YAP1-responsive TEAD luciferase reporter assay in HEK-293 cells; format: cell-based; settings: 10μM, 48h of YAP overexpression
A375 cells = settings: 6 and 24 hours, ref Subramanian et al., 2017; cited from earlier work
TEAD-YAP interaction = settings: HEK-TIYL cells; ref PubChem; cited from earlier work
KP230 cells [6] = assay: RNA sequencing and gene set enrichment analysis in KP230 cells; format: cell-based, mouse; settings: 10 μM
Method in brief: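 KP230 cells (murine Kras/Trp53 tumour-derived) grown in DMEM with 10% FBS, 1% L-glutamine and 1% P/S at 37C, 5% CO2. Kept at ≤20 passages and about 50% confluence. Treated with 10 μM test compound or an equal volume of DMSO. Total RNA isolated by RNeasy Mini with on-column DNase digestion, then sequenced.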

YAP1 [7] = assay: YAP1 immunofluorescence and Western blot in H9 hPSCs; format: cell-based, human; settings: H9 cells, 10 μM
STS-109 human UPS cells = assay: proliferation assay; format: cell-based; settings: 10 μM daily for 8 days
[8] = tested on: HT-1080 fibrosarcoma cells; assay: proliferation assay; format: cell-based; settings: 10 μM every 24 hours for 3 days
HT29 cells = settings: six hours of treatment, ref Subramanian et al., 2017; cited from earlier work
[9] = tested on: YAP1 target genes (CTGF and CYR61); assay: qPCR of YAP1 and target genes in H9 hPSCs; format: cell-based, human; settings: 24 hrs
[10] = tested on: TC32 human Ewing’s family sarcoma cells; assay: proliferation assay; format: cell-based; settings: 10 μM every 24 hours for 3 days
Yap1 [11] = assay: Yap1 Western blot and immunofluorescence in KP230 cells; format: cell-based, mouse; settings: 10 μM daily
Yap1 [12] = assay: qRT-PCR of Yap1 and sarcoma target genes in KP230 cells; format: cell-based, mouse
[13] = tested on: HCT-116 colon cancer cells; assay: proliferation assay; format: cell-based; settings: 10 μM every 24 hours for 3 days, YAP1-independent line
[14] = tested on: KP230, TC32, STS-109, HT-1080, HCT-116 cells; assay: trypan blue staining for toxicity; format: cell-based; settings: 10 μM, any of the cell lines tested

Chain of human CSNK1A1 (P48729 whole entry): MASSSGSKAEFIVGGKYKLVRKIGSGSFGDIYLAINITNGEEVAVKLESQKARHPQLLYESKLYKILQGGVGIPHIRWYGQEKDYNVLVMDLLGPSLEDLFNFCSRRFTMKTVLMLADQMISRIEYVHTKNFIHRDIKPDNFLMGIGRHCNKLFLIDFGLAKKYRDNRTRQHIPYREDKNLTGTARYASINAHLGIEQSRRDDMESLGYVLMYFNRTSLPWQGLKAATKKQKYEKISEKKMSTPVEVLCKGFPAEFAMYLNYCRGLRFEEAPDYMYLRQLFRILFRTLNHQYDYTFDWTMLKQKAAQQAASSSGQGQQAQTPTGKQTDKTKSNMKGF

In the case of Cc1ccc(-c2nn(C(C)(C)C)c3ncnc(N)c23)cc1 [PP1], the “effect in PPARG (FABP4) reporter assay” value (PPARG) is reported as “reporter activation”.

For CO[C@@H]1CN(C)C(=O)c2cc(NC(=O)Nc3ccc(C(F)(F)F)cc3)ccc2OC[C@@H](C)NC[C@@H]1C [BRD-K34692511, 1-[(4R,7S,8S)-8-methoxy-4,7,10-trimethyl-11-oxo-2-oxa-5,10-diazabicyclo[10.4.0]hexadeca-1(12),13,15-trien-14-yl]-3-[4-(trifluoromethyl)phenyl]urea], the PAX8 inhibition (PAX8) is listed as “none of these impacts”, the “mRNA levels of Hippo components including Yap1 and Cyr61” value ([1]; 1 and 4 hours) is listed as “not at 1 and 4 hours” and the “mRNA levels of Hippo components including Yap1 and Cyr61” value ([1]; 48 hours) is listed as “substantially upregulated”. For the same compound, the “inhibition of cell proliferation AC50” value [2] was “none of these impacts” and the “proliferation in U2OS Cell Painting images” value (U2OS) was “none of these impacts”.

For CCCCCCCCCCCCCC(=O)O[C@@H]1[C@@H](C)[C@@]2(O)[C@@H](C=C(CO)C[C@]3(O)C(=O)C(C)=C[C@@H]23)[C@@H]2C(C)(C)[C@]12OC(C)=O [Phorbol 12-myristate 13-acetate], the “effect in PPARG (FABP4) reporter assay” value (PPARG) was “Inhibitors”.

With CCCCNc1cc(C(=O)O)cc(S(N)(=O)=O)c1Oc1ccccc1 [BRD-K38197229] the “influence on p38 activity (two-sided t-test)” value (p38 activity) was “potential inhibitors”.

For CO[C@@H]1CN(C)C(=O)c2ccc(NC(=O)c3ccc(-c4ccccc4)cc3)cc2OC[C@H](C)NC[C@@H]1C [BRD-K28862419, N-((3S,6S,7S)-7-methoxy-3,6,9-trimethyl-10-oxo-3,4,5,6,7,8,9,10-octahydro-2H-benzo[k][1]oxa[4,9]diazacyclododecin-13-yl)-[1,1′-biphenyl]-4-carboxamide], the PAX8 inhibition (PAX8) is listed as “inhibits”, the KP230 cell viability (KP230 cells [3]) is listed as “modestly yet significantly reduced” and the “proliferation in U2OS Cell Painting images” value (U2OS) is listed as −2.0 st dev.

For Fc1ccc(-c2nc3n(c2-c2ccncc2)CCS3)cc1 [SKF-86002, reference compound], the “inhibitory IC50 concentrations, CSNK1A1” value (human CSNK1A1; at Km ATP) was “nanomolar range”.

For COC1(C[S@@+]([O-])c2ccccc2)CCN(CCc2c[nH]c3ccc(F)cc23)CC1 [BRD-K52394958], the “influence on p38 activity (alternative statistical test)” value (p38 activity) was “identified via an alternative statistical test”.

For C[C@@H]1CN([C@@H](C)CO)C(=O)CCCn2nncc2CO[C@@H]1CN(C)C(=O)Nc1ccnc(N2CCOCC2)c1 [BRD-K65952656], the “binding to native kinases in full KINOMEscan panel” value (native kinases) was “failed to bind any native kinases” and the IC50 (human CSNK1A1; read-out: inhibition of CSNK1A1 IC50) was 12 µM.

With Nc1nc(Nc2ccccc2)nc2c1ncn2C1OC(CO)C(O)C1O (stereo not drawn) [BRD-A64933752] the “influence on p38 activity (two-sided t-test)” value (p38 activity) was “potential inhibitors”.

With CC(C)(C)n1nc(-c2ccc(Cl)cc2)c2c(N)ncnc21 [PP2] the “effect in PPARG (FABP4) reporter assay” value (PPARG) was “reporter activation”.

In the case of CCc1cc(-c2n[nH]c(C)c2-c2ccc3c(c2)OCCO3)c(O)cc1O [CCT018159], the “effect in PPARG (FABP4) reporter assay” value (PPARG) is reported as “Inhibitors”.

For c1ccc(CNc2ncnc3ccccc23)cc1 [NB4A, N-Benzylquinazolin-4-amine], the “proliferation of KP230 cells” value (KP230 cells [4]) is listed as “inhibited”, the “effect in YAP1-responsive reporter assay” value (YAP1 [5]) is listed as “no effect” and the “YAP1 mRNA z-score” value (A375 cells) is listed as ~ −0.7. The “activity in assay detecting inhibitors of TEAD-YAP interaction” value (TEAD-YAP interaction) was “showed activity”, the “epithelial-mesenchymal transition, angiogenesis and glycolysis pathways (GSEA)” value (KP230 cells [6]) was “down-regulated” and the “interferon alpha and gamma response pathways (GSEA)” value (KP230 cells [6]) was “up-regulated”. For the same compound, the YAP1 nuclear localization (YAP1 [7]; 24 hours) was “increased”, the “YAP1 S127 phosphorylation” value (YAP1 [7]; 24 hrs) was “reduced” and the “total YAP1 protein levels” value (YAP1 [7]; 24 hrs) was “decreasing”. The “proliferation of STS-109 cells” value (STS-109 human UPS cells) was “did not affect”, the “proliferation of HT-1080 cells” value [8] was “did not affect” and the “TAZ mRNA z-score” value (HT29 cells) was 2.04. For the same compound, the “YAP1 mRNA z-score” value (HT29 cells) was 3.16, the “YAP1 mRNA expression” value [9] was “did not affect” and the “expression of YAP1 target genes (CTGF and CYR61)” value ([9]; dose-dependent) was “increased”. For the same compound, the “proliferation of TC32 cells” value [10] was “inhibited”, the Yap1 nuclear localization (Yap1 [11]) was “significantly attenuated” and the Yap1 protein levels (Yap1 [11]; after 72 hours) was “reduced”. For the same compound, the “transcription of Yap1, its sarcoma target genes (Foxm1, Ccl2, Hbegf, Birc5, Rela) and Amot” value (Yap1 [12]) was “did not directly alter”, the “proliferation of HCT-116 cells” value [13] was “did not affect” and the “overt toxicity by trypan blue staining” value [14] was “did not exhibit overt toxicity”.
